Values belong to the molecule of their own block, whether it stands above or below them. No end group written: not given here.
Experiments:
[1] = molecular target: T1, GST-RXRα LBD with D22 coactivator peptide (Homo sapiens, UniProt P19793); assay: TR-FRET RXR LBD-coactivator peptide recruitment assay, D22 peptide; assay type: biochemical; details: in combination with a low concentration of CD3254 agonist (Figure S2)
T1 sequence (P19793 227-458 limits assumed): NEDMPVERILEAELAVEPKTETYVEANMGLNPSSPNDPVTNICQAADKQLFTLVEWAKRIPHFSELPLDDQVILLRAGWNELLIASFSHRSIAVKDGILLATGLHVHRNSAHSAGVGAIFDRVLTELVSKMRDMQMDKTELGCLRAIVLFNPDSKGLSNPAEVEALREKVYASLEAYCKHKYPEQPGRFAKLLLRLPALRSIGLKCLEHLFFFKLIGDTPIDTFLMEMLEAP
Method in brief: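 5 nM GST-RXRα LBD incubated at room temperature with 150 nM fluorescein-D22 peptide in 25 mM Hepes pH 7.4, 100 mM NaCl, 0.025% BSA, 5% glycerol, 0.005% Tween-20, 2.5 mM DTT. Ligand or DMSO (≤1%) added; 2 nM Tb-anti-GST antibody for detection. After 4 h, TR-FRET read at 495 and 520 nm. The 520/495 ratio was expressed as Delta F% against controls lacking GST-RXRα.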

[2] = molecular target: T2, recombinant IKKα (Homo sapiens, UniProt O15111); assay: LANCE Ultra TR-FRET kinase assay, recombinant IKKα; assay type: biochemical; details: 20 μM AdAr; ATP near apparent Km; vs solvent control; ± SD, 3–4 experiments
T2 sequence (O15111 1-745): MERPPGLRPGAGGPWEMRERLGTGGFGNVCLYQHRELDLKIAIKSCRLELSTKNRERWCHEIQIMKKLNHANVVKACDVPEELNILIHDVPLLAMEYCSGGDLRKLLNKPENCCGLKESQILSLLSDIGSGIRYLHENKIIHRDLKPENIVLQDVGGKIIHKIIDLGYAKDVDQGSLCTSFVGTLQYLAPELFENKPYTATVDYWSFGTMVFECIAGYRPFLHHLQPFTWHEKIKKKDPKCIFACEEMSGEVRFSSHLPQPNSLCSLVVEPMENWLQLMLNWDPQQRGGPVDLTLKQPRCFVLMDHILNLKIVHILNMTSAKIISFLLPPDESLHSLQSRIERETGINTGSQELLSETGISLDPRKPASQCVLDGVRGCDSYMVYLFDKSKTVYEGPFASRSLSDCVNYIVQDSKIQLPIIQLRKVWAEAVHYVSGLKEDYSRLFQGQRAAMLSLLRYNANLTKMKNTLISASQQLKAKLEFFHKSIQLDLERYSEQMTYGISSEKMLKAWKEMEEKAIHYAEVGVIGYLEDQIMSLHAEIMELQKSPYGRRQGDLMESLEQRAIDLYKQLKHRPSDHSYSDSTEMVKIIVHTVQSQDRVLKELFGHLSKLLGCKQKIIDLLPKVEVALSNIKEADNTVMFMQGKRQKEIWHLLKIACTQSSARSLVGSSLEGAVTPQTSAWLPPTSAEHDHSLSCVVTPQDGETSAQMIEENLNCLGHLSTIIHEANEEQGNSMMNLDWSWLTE
Method in brief: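 Reaction stopped with 20 mM EDTA plus 2 nM Eu-labelled phospho-specific antibody. TR-FRET (ex 340 nm; 615/665 nm) read 2 h later. Counts normalized; inhibition relative to solvent control; triplicates.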

[3] = molecular target: T3, recombinant IKKε (Homo sapiens, UniProt Q14164); assay: LANCE Ultra TR-FRET kinase assay, recombinant IKKε; assay type: biochemical; details: 20 μM AdAr; ATP near apparent Km; vs solvent control; ± SD, 3–4 experiments
T3 sequence (Q14164 1-716): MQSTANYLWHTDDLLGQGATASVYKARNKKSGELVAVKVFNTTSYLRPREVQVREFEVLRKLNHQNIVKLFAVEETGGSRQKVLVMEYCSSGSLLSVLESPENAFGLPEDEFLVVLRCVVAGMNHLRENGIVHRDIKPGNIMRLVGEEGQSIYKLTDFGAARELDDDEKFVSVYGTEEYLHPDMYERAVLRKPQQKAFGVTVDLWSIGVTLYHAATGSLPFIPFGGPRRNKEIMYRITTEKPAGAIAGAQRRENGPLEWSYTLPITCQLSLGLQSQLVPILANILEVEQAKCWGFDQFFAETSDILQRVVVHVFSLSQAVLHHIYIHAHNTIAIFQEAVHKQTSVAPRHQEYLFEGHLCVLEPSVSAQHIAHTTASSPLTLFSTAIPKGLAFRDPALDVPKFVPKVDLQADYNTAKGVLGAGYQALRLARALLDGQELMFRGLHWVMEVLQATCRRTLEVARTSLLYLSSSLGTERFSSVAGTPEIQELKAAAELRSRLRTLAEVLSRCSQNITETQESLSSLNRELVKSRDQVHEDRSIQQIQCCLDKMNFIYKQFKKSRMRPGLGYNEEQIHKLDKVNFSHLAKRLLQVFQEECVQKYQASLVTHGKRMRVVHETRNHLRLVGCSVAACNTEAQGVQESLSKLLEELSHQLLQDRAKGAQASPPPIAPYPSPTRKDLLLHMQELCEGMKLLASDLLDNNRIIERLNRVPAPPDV
Method in brief: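 Recombinant IKKε enzyme, 2 nM final, in Hepes pH 7.4 kinase buffer (10 mM MgCl₂, 1 mM EGTA, 2 mM DTT, 0.01% Tween-20). Substrate was 50 nM ULight-rpS6, with 5 μM ATP, run 2 h at room temperature. The reaction was quenched with 20 mM EDTA containing 2 nM Eu-anti-phospho antibody. After 2 h, TR-FRET was read at 615 and 665 nm (340 nm excitation). Percent inhibition was taken versus solvent control; triplicate points.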

[4] = molecular target: T4, recombinant IKKβ (Homo sapiens, UniProt O14920); assay: LANCE Ultra TR-FRET kinase assay, recombinant IKKβ; assay type: biochemical
T4 sequence (O14920 1-756): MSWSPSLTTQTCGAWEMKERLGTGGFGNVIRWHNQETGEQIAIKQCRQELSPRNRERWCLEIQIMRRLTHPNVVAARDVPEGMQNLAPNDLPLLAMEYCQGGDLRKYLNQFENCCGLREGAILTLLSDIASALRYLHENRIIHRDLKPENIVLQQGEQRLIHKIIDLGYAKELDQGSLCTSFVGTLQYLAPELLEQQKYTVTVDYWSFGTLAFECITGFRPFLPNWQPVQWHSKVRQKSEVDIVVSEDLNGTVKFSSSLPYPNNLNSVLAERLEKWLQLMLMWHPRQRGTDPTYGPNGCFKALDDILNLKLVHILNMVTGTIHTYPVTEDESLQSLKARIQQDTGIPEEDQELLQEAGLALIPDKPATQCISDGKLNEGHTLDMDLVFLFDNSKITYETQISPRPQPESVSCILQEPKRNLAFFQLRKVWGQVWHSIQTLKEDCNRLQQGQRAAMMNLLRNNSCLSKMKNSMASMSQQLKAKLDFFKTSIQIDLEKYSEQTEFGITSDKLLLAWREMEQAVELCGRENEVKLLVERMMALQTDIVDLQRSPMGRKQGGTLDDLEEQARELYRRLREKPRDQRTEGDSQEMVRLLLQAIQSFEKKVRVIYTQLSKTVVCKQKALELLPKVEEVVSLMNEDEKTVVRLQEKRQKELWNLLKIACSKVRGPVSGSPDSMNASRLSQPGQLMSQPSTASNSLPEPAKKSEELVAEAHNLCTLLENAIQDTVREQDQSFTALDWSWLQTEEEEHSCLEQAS
Method in brief: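 Purified recombinant IKKβ (1 nM) in Hepes pH 7.4 buffer with MgCl₂, EGTA, DTT and Tween-20; 50 nM ULight-IκBα peptide substrate; 1.25 μM ATP. Runs 1 h at room temperature, then stopped with 20 mM EDTA plus 2 nM Eu-labelled phospho-specific antibody for TR-FRET. Activity is % of solvent control, 3–4 experiments in triplicate.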

[5] = molecular target: T5, RXRα (Homo sapiens, UniProt P19793); assay: Gal4-RXRα transactivation assay in HEK-293-luciferase reporter cells; assay type: cell-based
T5 sequence (P19793 1-462): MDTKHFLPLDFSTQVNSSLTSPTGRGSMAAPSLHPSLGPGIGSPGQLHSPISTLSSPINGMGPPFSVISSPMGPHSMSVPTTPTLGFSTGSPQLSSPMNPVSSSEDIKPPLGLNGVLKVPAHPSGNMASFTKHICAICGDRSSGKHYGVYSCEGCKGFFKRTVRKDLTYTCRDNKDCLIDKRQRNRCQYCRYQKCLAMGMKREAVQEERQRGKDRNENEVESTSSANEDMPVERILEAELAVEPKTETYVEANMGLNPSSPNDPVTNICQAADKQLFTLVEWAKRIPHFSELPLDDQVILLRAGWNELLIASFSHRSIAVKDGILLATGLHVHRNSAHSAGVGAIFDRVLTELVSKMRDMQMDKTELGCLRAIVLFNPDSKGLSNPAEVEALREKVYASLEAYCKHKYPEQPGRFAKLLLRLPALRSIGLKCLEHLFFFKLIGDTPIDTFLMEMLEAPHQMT

[6] = system: Jurkat T cells; assay: CellTiter-GLO cell viability/proliferation assay; details: 4 μM, 24 h (Table 1)
[7] = molecular target: GST-RXRα LBD; assay: AlphaScreen or HTRF

Molecule: Cc1cc(O)c(C23CC4CC(CC(C4)C2)C3)cc1-c1ccc(CC(=O)O)cc1Cl [6a]
- inhibition of RXRα LBD/D22 binding stimulated by CD3254 [1]: 25%

Molecule: CCCCCOc1cc2c(cc1-c1cc(/C=C/C(=O)O)ccc1O)C(C)(C)CCC2(C)C [34, UVI3003, reference compound]
- inhibition of RXRα LBD/D22 binding stimulated by CD3254 [1]: complete inhibition

Molecule: O=C(O)c1ccc(-c2cnc(-c3ccc(O)c(C45CC6CC(CC(C6)C4)C5)c3)s2)cc1 [8a, 4-[2-(3-Adamantan-1-yl-4-hydroxyphenyl)thiazol-5-yl]benzoic Acid]
- inhibition of Jurkat cell viability [6]: > 85%

Molecule: fluorescein-LPYEGSLLLKLLRAPVEEV [fluorescein labeled D22 coactivator peptide]
- % inhibition of the CD3254-stimulated interaction (by 4a) [7]: 25%
- % inhibition of the CD3254-stimulated interaction (by 6a) [7]: 25%
- Delta F% (ligand: 4a) [7]: 29%
- Delta F% (ligand: 4b) [7]: 159%
- Delta F% (ligand: 5a) [7]: 487%
- Delta F% (ligand: 5b) [7]: 654%
- Delta F% (ligand: 5c) [7]: 113%
- Delta F% (ligand: 6b) [7]: 214%
- Delta F% (ligand: 7a) [7]: 156%
- Delta F% (ligand: 7c) [7]: 127%
- Delta F% (ligand: 8a) [7]: 94%
- Delta F% (ligand: 8b) [7]: 113%
- Delta F% (ligand: 8c) [7]: 133%
- Delta F% (ligand: 9c) [7]: 119%
- Delta F% (ligand: 10a) [7]: 102%
- Delta F% (ligand: 10c) [7]: 170%
- Delta F% (ligand: 9d) [7]: 87%
- Delta F% (ligand: CD3254 33) [7]: 416%
- Delta F% (no ligand) [7]: 100%

More lines, main results first:

- % Inhibition of IKK activity IKKα [2]: 5.0 ± 4.9%
- % Inhibition of IKK activity IKKε [3]: 14.4 ± 4.1%
- % Inhibition of IKK activity IKKβ ([4]; 20 μM AdAr, ATP near apparent Km, vs solvent control, ± SD, 3–4 experiments): 0%
Molecule: (E)-3-[2-(3-Acetamidopropoxy)-3-(adamant-1-yl)-4-hydroxybiphenyl-4-yl]acrylic Acid [2c]

- Gal4-RXRα transactivation, % of the maximum activity observed with control rexinoid CD3254 ([5]; 4 μM AdAr, CD3254 1 μM): ~ 20%
- RXR Profile Agonist (fold induction of RXRα activity) ([5]; AdArs 4 μM, positive control CD3254 1 μM, vs solvent control cells): 3 fold induction
Molecule: COCCOCOc1ccc(-c2ncc(-c3ccc(C(=O)O)cc3)s2)cc1C12CC3CC(CC(C3)C1)C2 [8c, 4-[2-(3-Adamantan-1-yl-4-[(2-methoxyethoxy)methoxy]phenyl)thiazol-5-yl]benzoic Acid]

- inhibition in Gal4-RXRα transactivation assay, antagonist mode ([5]; 100 nM CD3254 plus 4 μM AdAr): 30%
- potency against IKKβ relative to MX781 3 (times more potent) ([4]; ratio of IC50 values): about 2.5 times
- inhibition of RXRα LBD/D22 binding stimulated by CD3254 [1]: 25%
Molecule: Cc1cc(O)c(C23CC4CC(CC(C4)C2)C3)cc1-c1ccc2cc(C(=O)O)ccc2c1Cl [4a]
- inhibition of Jurkat cell viability [6]: > 85%

- Delta F% (ligand: 4a) [7]: 53%
- Delta F% (ligand: 4b) [7]: 187%
- Delta F% (ligand: 5a) [7]: 373%
- Delta F% (ligand: 5b) [7]: 437%
- Delta F% (ligand: 5c) [7]: 152%
- Delta F% (ligand: 6a) [7]: 81%
- Delta F% (ligand: 6b) [7]: 422%
- Delta F% (ligand: 7a) [7]: 162%
- Delta F% (ligand: 8a) [7]: 183%
- Delta F% (ligand: 8b) [7]: 117%
- Delta F% (ligand: 8c) [7]: 159%
- Delta F% (ligand: 9a) [7]: 116%
- Delta F% (ligand: 9b) [7]: 106%
- Delta F% (ligand: 9c) [7]: 122%
- Delta F% (ligand: 10a) [7]: 111%
- Delta F% (ligand: 10c) [7]: 172%
- Delta F% (ligand: 7d) [7]: 133%
- Delta F% (ligand: 8d) [7]: 115%
- Delta F% (ligand: 9d) [7]: 106%
- Delta F% (ligand: CD3254 33) [7]: 561%
- Delta F% (no ligand) [7]: 148%
Molecule: CPSSHSSLTERHKILHRLLQEGSPSK (biotin on the added C-terminal lysine (-K-biotin)) [biotinylated SRC-1-676-700 peptide]
